Test results published in ChEMBL document CHEMBL4177525, “Synthesis and evaluation of frentizole-based indolyl thiourea analogues as MAO/ABAD inhibitors for Alzheimer's disease treatment” (Bioorg Med Chem, 2017).
The source made the active and inactive calls. The calls are words filed in the database; no cut-off is given here.

Tests used:
[1] = biological target: T1, Amine oxidase [flavin-containing] A (Homo sapiens, UniProt P21397); assay: Inhibition of human purified MAO-A expressed in insect cell membranes assessed as reduction in conversion of kynuramine to 4-hydroxyquinoline by spectrophotometric assay
T1 sequence (P21397 whole entry): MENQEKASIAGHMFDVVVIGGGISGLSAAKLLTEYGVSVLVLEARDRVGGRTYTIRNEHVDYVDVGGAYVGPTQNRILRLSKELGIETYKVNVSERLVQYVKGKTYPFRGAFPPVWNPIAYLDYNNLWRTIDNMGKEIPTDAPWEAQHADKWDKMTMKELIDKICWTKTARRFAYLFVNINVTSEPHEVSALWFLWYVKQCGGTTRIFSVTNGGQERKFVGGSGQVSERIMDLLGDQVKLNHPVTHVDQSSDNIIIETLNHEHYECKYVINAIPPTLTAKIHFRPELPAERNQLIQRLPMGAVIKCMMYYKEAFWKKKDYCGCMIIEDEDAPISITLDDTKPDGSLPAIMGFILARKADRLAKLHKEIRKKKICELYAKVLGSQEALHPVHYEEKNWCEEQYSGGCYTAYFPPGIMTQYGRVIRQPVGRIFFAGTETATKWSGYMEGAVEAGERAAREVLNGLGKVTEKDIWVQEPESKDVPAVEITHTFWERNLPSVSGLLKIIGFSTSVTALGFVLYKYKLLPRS

[2] = biological target: T1, Amine oxidase [flavin-containing] A; assay: Inhibition of human membrane bound MAO-A expressed in insect cell membranes assessed as reduction in conversion of kynuramine to 4-hydroxyquinoline by spectrophotometric assay
How it was run: (§1)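 Human MAO-A or MAO-B expressed in insect cell membranes, diluted 1/4000 (A) or 1/2000 (B). Kynuramine at 2×KM: 60 µM for MAO-A, 30 µM for MAO-B. Assay in 50 mM potassium phosphate pH 7.5, 30°C, 1% DMSO, absorbance at 314 nm. Inhibitor varied over 4 orders of magnitude, up to 100 µM. Linear rates from 8-10 assays fitted by 3-parameter regression with bottom fixed at zero; IC50 ± SE of estimate.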

[3] = biological target: Amyloid beta-binding alcohol dehydrogenase (Homo sapiens, UniProt Q2L8D9); assay: Inhibition of ABAD (unknown origin) assessed as residual activity at 100 uM using acetoacetyl-CoA in presence of NADH by spectrophotometric assay relative to control
How it was run: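 Recombinant ABAD at 0.5 µg/mL with NADH 250 µM and acetoacetyl-CoA 120 µM; compound at 100 µM in 1% DMSO, controls with matching DMSO. Buffer 10 mM HEPES, 0.5% gelatin, pH 7.4 at 37°C. NADH consumption read as falling absorbance at 340 nm; reported as % remaining activity ± SEM from two biological repeats, each with three technical repeats.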

[4] = biological target: T2, peroxidase (horseradish peroxidase) (Raphanus sativus, UniProt K7N5L9); assay: Inhibition of horse radish peroxidase assessed as residual activity at 5 uM by amplex red dye based fluorescence assay; conditions: horseradish peroxidase (isolated enzyme), probe Amplex Red, read-out: Activity
How it was run: (§2)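 HRP (0.02 U/mL) given H2O2 20 µM directly as substrate plus Ampliflu Red 20 µM in 50 mM potassium phosphate pH 7.4. Compound at 50 or 5 µM, 1% DMSO; controls DMSO only. Resorufin fluorescence read at ex 535/em 595 nm, 30°C, as remaining HRP activity.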

[5] = Cytotoxicity against CHOK1 cells assessed as reduction in cell viability after 24 hrs by MTT assay; format: cell-based, Cricetulus griseus; conditions: chinese hamster, CHO-K1 cells; read-out: LC50
How it was run: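 CHO-K1 cells grown as ECACC recommends, seeded 8000 per well; compounds from DMSO stocks diluted in F-12 with 10% FBS and 1% pen/strep (final DMSO at most 0.5%), exposed 24 h. Medium then replaced with 10 µM MTT for about 3 h, formazan dissolved in DMSO, absorbance read at 570 nm (650 nm reference). LC50 from control-subtracted triplicates by four-parameter regression; mean ± SEM of 3 independent runs.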

[6] = biological target: T2, peroxidase (horseradish peroxidase); assay: Inhibition of horse radish peroxidase assessed as residual activity at 50 uM by amplex red dye based fluorescence assay; conditions: horseradish peroxidase (isolated enzyme), probe Amplex Red, read-out: Activity; how it was run: as §2
[7] = biological target: T3, Amine oxidase [flavin-containing] B (Homo sapiens, UniProt P27338); assay: Inhibition of human membrane bound MAO-B expressed in insect cell membranes assessed as reduction in conversion of kynuramine to 4-hydroxyquinoline by spectrophotometric assay; how it was run: as §1
T3 sequence (P27338 whole entry): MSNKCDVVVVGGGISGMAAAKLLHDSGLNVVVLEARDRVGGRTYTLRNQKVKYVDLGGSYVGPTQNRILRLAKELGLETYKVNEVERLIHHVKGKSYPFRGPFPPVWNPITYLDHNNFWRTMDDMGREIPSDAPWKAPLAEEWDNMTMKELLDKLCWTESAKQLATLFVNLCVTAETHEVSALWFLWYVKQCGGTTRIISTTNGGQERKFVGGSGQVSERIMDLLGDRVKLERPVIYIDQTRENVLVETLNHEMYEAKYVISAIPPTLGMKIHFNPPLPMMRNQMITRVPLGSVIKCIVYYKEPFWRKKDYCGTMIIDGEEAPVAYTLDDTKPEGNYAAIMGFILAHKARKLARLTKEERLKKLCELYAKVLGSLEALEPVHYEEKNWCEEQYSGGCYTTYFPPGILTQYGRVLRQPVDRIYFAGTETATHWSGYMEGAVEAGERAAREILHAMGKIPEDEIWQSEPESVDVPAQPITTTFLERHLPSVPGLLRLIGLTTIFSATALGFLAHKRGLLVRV

[8] = Solubility of the compound at 100 uM; format: physicochemical
How it was run: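 Compounds checked for solubility in assay buffer at 100 µM.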

[9] = Quenching activity of the compound assessed as reduction in resorufin fluorescence; format: functional
How it was run: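 Resorufin at 1 µM and 10 µM measured for fluorescence in the presence of compound at 50 µM.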

T2 sequence (K7N5L9 whole entry): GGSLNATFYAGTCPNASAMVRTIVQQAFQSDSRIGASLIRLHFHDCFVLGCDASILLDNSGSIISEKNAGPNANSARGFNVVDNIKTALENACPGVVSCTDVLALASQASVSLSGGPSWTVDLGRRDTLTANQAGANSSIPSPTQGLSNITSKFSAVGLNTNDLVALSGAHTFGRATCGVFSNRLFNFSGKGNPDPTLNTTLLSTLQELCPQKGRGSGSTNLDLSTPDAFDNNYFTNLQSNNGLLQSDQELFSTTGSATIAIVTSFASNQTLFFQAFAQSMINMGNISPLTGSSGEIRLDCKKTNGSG

S=C(Nc1ccccc1)Nc1ccc2[nH]ccc2c1
IC50 ([1]; read-out: IC50): > 30 µM
IC50 ([2]; read-out: IC50): 57.5 µM
Activity [3]: 85.8%
activity at 5 µM [4]: 81.4%
CC50 at 24 h [5]: 337 µM
activity at 50 µM [6]: 46.1%
IC50 ([7]; read-out: IC50): 60 µM
solubility [8]: Soluble
Activity [9]: inactive

COc1ccc(NC(=S)Nc2ccc3[nH]ccc3c2)cc1OC
IC50 [1]: Not Active
Activity [3]: 93.8%
activity at 5 µM [4]: 61%
CC50 at 24 h [5]: 797 µM
activity at 50 µM [6]: 41.5%
solubility [8]: Soluble
Activity [9]: inactive

COC(=O)c1cc(NC(=S)Nc2ccc3[nH]ccc3c2)ccc1O
IC50 [1]: Not Active
IC50 ([2]; read-out: IC50): > 100 µM
Activity [3]: 90%
activity at 5 µM [4]: 61.2%
CC50 at 24 h [5]: 423 µM
activity at 50 µM [6]: 42.2%
IC50 ([7]; read-out: IC50): 31 µM
solubility [8]: Soluble
Activity [9]: inactive

Cc1ccc(NC(=S)Nc2ccc3[nH]ccc3c2)c(O)c1
IC50 [1]: Not Active
IC50 ([2]; read-out: IC50): 24 µM
Activity [3]: 87.2%
activity at 5 µM [4]: 47.3%
CC50 at 24 h [5]: 370 µM
activity at 50 µM [6]: 36.2%
IC50 ([7]; read-out: IC50): 3.2 µM
solubility [8]: Soluble
Activity [9]: inactive

Oc1cccc(NC(=S)Nc2ccc3[nH]ccc3c2)c1
IC50 [1]: Not Active
Activity [3]: 91.6%
activity at 5 µM [4]: 81.4%
CC50 at 24 h [5]: 977 µM
activity at 50 µM [6]: 50.9%
solubility [8]: Soluble
Activity [9]: inactive

S=C(Nc1ccc2[nH]ccc2c1)Nc1cccc2cnccc12
IC50 ([1]; read-out: IC50): 24 µM
IC50 ([2]; read-out: IC50): 24 µM
Activity [3]: 96.5%
activity at 5 µM [4]: 63.3%
CC50 at 24 h [5]: > 400 µM
activity at 50 µM [6]: 47.9%
IC50 ([7]; read-out: IC50): 4 µM
solubility [8]: Soluble
Activity [9]: inactive

CC(=O)c1ccc(NC(=S)Nc2ccc3[nH]ccc3c2)cc1
IC50 ([1]; read-out: IC50): 67 µM
Activity [3]: 79.2%
activity at 5 µM [4]: 66.3%
CC50 at 24 h [5]: 154 µM
activity at 50 µM [6]: 41.8%
solubility [8]: Soluble
Activity [9]: inactive

O=C(c1ccccc1)c1ccc(NC(=S)Nc2ccc3[nH]ccc3c2)cc1
IC50 [1]: Not Active
Activity [3]: 80.4%
activity at 5 µM [4]: 79.1%
CC50 at 24 h [5]: 20 µM
activity at 50 µM [6]: 71.4%
solubility [8]: Soluble
Activity [9]: inactive

CCOC(=O)c1ccc(NC(=S)Nc2ccc3[nH]ccc3c2)cc1
IC50 ([1]; read-out: IC50): 71 µM
Activity [3]: 74.6%
activity at 5 µM [4]: 65.8%
CC50 at 24 h [5]: 123 µM
activity at 50 µM [6]: 36.6%
solubility [8]: Soluble
Activity [9]: inactive

COc1ccc(NC(=S)Nc2ccc3[nH]ccc3c2)cc1
IC50 ([1]; read-out: IC50): 36 µM
IC50 ([2]; read-out: IC50): 36 µM
Activity [3]: 91.3%
activity at 5 µM [4]: 67.6%
CC50 at 24 h [5]: 476 µM
activity at 50 µM [6]: 46.5%
IC50 ([7]; read-out: IC50): 37 µM
solubility [8]: Soluble
Activity [9]: inactive

Oc1cc(Cl)ccc1NC(=S)Nc1ccc2[nH]ccc2c1
IC50 ([1]; read-out: IC50): 39 µM
IC50 ([2]; read-out: IC50): 6.3 µM
Activity [3]: 76%
activity at 5 µM [4]: 58.9%
CC50 at 24 h [5]: 251 µM
activity at 50 µM [6]: 35.9%
IC50 ([7]; read-out: IC50): 0.3 µM
solubility [8]: Soluble
Activity [9]: inactive

S=C(Nc1ccc(Oc2ccccc2)cc1)Nc1ccc2[nH]ccc2c1
IC50 [1]: Not Active
Activity [3]: 90.9%
activity at 5 µM [4]: 73.1%
CC50 at 24 h [5]: 36 µM
activity at 50 µM [6]: 65.6%
solubility [8]: Soluble
Activity [9]: inactive

OCc1ccc(NC(=S)Nc2ccc3[nH]ccc3c2)cc1
IC50 [1]: Not Active
Activity [3]: 84.2%
activity at 5 µM [4]: 88.2%
CC50 at 24 h [5]: 1080 µM
activity at 50 µM [6]: 51.4%
solubility [8]: Soluble
Activity [9]: inactive

CC(=O)Nc1ccc(NC(=S)Nc2ccc3[nH]ccc3c2)cc1
IC50 ([1]; read-out: IC50): 71 µM
IC50 ([2]; read-out: IC50): 70 µM
Activity [3]: 93%
activity at 5 µM [4]: 68.1%
CC50 at 24 h [5]: 1040 µM
activity at 50 µM [6]: 39.3%
IC50 ([7]; read-out: IC50): 37 µM
solubility [8]: Soluble
Activity [9]: inactive

COc1ccc2nc(NC(=O)Nc3ccccc3)sc2c1 [FRENTIZOLE]
IC50 [1]: Not Active
IC50 [2]: Not Active
CC50 at 24 h [5]: 31 µM
IC50 [7]: Not Active

COc1ccc(CNC(=S)Nc2ccc3[nH]ccc3c2)cc1
IC50 [1]: Not Active
Activity [3]: 88.5%
activity at 5 µM [4]: 83.5%
CC50 at 24 h [5]: 232 µM
activity at 50 µM [6]: 54.4%
solubility [8]: Soluble
Activity [9]: inactive
